ChEMBL document CHEMBL2331336, “Discovery and structure-activity relationship of 1,3-cyclohexyl amide derivatives as novel mGluR5 negative allosteric modulators” (Bioorg Med Chem Lett, 2013)
In brackets after ≈: the same amount, converted by molar mass.

Experiments:
[1] = target: T1, Metabotropic glutamate receptor 5 (Homo sapiens, UniProt P41594); assay: Antagonist activity at human mGluR5 expressed in HEK293 cells assessed as inhibition of Ca2+ mobilization by FLIPR assay; type: functional, cell-based
T1 sequence (P41594 whole entry): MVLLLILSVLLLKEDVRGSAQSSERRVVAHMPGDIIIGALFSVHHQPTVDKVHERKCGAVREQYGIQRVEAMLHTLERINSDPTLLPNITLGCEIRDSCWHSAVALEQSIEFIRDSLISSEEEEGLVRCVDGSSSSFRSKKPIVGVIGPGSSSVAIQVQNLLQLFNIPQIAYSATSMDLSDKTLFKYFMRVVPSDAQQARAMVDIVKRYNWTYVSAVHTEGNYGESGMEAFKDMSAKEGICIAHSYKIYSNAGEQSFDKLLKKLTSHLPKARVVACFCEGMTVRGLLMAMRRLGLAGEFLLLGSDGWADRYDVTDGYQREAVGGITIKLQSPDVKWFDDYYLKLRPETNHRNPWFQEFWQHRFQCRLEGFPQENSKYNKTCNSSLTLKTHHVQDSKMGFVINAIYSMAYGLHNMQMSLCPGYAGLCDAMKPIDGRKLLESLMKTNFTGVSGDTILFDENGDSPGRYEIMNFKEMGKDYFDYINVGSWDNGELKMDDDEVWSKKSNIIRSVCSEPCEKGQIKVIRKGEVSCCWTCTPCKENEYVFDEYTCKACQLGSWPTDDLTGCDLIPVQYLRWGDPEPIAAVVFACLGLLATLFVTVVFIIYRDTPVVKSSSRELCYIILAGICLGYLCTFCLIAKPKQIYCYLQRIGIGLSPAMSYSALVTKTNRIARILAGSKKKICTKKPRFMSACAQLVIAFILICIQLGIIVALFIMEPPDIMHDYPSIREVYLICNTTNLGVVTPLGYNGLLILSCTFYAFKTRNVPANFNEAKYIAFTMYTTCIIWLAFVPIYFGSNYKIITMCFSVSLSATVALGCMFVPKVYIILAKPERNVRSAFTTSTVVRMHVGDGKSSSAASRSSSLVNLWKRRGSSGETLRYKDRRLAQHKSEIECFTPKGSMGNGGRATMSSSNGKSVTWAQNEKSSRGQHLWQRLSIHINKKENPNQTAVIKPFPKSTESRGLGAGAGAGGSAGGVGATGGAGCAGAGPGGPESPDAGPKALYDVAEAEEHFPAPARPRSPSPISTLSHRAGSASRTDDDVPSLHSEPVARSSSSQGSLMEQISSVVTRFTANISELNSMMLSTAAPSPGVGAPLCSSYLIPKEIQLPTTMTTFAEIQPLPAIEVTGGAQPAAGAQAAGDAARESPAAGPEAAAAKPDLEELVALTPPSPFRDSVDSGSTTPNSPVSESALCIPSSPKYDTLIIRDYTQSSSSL

[2] = target: T1, Metabotropic glutamate receptor 5; assay: Displacement of [3H]-ABP688 from human mGluR5 expressed in HEK293 cells after 60 mins by scintillation counting; type: cell-based
[3] = Kinetic solubility of the compound in potassium phosphate buffer after 4 hrs; type: physicochemical; settings: read-out: Kinetic_solubility
Method in brief: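 Kinetic solubility: compound from 10 mM DMSO stock diluted into 25 mM potassium phosphate buffer and shaken 4 h. Supernatant analyzed by UPLC with PDA detection at 254 nm.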

[4] = tested on: Liver microsomes; assay: Intrinsic clearance in rat liver microsomes; type: ADME, Microsome
[5] = Plasma protein binding in human; type: ADME, cell-free; settings: read-out: PPB (converted)
[6] = tested on: Liver; assay: Intrinsic clearance in mouse liver microsomes; type: ADME, Microsome
[7] = tested on: Liver microsomes; assay: Intrinsic clearance in human liver microsomes; type: ADME, Microsome; parameters: unit not given here
[8] = target: T2, Metabotropic glutamate receptor 1 (Rattus norvegicus, UniProt P23385); assay: Agonist activity at rat mGluR1 expressed in HEK293 cells assessed as Ca2+ mobilization by FLIPR assay; type: functional, cell-based
T2 sequence (P23385 whole entry): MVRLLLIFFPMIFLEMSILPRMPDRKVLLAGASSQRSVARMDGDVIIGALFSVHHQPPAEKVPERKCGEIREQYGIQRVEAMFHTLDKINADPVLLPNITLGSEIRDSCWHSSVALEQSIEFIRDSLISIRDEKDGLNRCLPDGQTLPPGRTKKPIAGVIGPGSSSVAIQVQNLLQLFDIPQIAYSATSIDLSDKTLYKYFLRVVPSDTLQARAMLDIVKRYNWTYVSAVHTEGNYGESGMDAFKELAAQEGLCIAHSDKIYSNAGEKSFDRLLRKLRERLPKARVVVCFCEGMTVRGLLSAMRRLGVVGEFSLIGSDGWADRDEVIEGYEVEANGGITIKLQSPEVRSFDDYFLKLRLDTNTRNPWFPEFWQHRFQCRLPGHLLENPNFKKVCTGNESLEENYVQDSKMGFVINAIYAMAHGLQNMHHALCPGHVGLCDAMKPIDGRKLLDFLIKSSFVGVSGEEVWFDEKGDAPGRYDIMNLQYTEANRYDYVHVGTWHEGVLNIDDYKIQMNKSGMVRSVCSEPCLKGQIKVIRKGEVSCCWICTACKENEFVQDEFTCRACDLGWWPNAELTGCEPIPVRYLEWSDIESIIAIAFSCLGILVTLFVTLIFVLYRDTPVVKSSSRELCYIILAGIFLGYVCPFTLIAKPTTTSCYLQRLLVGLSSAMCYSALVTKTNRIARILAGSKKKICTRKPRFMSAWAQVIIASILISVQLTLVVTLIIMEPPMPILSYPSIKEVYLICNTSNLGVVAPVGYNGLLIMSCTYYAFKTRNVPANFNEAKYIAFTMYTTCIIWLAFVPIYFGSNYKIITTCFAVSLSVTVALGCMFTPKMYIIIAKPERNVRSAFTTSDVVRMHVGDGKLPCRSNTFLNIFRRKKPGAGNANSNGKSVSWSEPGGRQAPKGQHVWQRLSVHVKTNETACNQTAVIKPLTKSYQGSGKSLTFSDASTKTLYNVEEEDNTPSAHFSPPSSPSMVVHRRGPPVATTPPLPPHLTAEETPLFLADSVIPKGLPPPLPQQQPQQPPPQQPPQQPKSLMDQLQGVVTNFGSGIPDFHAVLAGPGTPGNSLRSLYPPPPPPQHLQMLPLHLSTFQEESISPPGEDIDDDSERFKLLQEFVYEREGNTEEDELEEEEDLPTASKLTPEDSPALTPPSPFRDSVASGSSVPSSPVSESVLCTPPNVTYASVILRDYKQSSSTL
Method in brief: (§1)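 Rat mGluR1 stably in HEK293 cells (1.5% calf serum medium), seeded 24 h earlier, Fluo-4 loaded 1 h at 37 °C in HBSS/HEPES pH 7.4 with probenecid. Curves fitted with Hill equation.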

[9] = target: T2, Metabotropic glutamate receptor 1; assay: Antagonist activity at rat mGluR1 expressed in HEK293 cells assessed as inhibition of Ca2+ mobilization by FLIPR assay; type: functional, cell-based; method in brief: as §1
[10] = Partition co-efficient, log D at pH 7.4 of the compound by shake flask method; type: physicochemical; settings: buffer

| Structure (SMILES) | IC50 [1] [nM] | further results |
| --- | --- | --- |
| Cc1ccnc(C(=O)N[C@H]2CCC[C@H](NC(=O)c3cccc(Cl)c3)C2)c1 (relative stereo) | 3400 | – |
| O=C(N[C@H]1CCC[C@H](NC(=O)c2cccc(Cl)c2)C1)c1ccc(F)cc1 (relative stereo) | 194 | Ki [2]: 492 nM |
| O=C(N[C@H]1CCC[C@H](NC(=O)C2CCCCC2)C1)c1cccc(Cl)c1 (relative stereo) | 857 | – |
| CN(C)c1ccc(C(=O)N[C@H]2CCC[C@H](NC(=O)c3cccc(Cl)c3)C2)cc1 | 473 | – |
| O=C(N[C@H]1CCC[C@H](NC(=O)c2ccccc2F)C1)c1cccc(Cl)c1 (relative stereo) | 175 | Ki [2]: 760 nM |
| N#Cc1cccc(C(=O)NC2CCCC(NC(=O)c3ccccn3)C2)c1 (racemic) | 531 | Ki [2]: 1540 nM |
| O=C(N[C@H]1CCC[C@H](NC(=O)c2cccc(Cl)c2)C1)c1cccnc1 (relative stereo) | 612 | – |
| O=C(Cc1ccccn1)N[C@H]1CCC[C@H](NC(=O)c2cccc(Cl)c2)C1 (relative stereo) | > 10000 | – |
| COc1cccc(C(=O)N[C@H]2CCC[C@H](NC(=O)c3cccc(Cl)c3)C2)c1 (relative stereo) | 789 | – |
| N#Cc1cccc(C(=O)N[C@@H]2CCC[C@@H](NC(=O)c3ccccn3)C2)c1 | 231 | solubility kinetic at 4 h [3]: 240 µM (≈ 83.6 µg/mL); Intrinsic clearance [4]: 8.3 mL/min; fraction unbound [5]: 0.157; Intrinsic clearance [6]: 1.8 mL/min; Intrinsic clearance [7]: 0.5; EC50 [8]: > 10000 nM; IC50 [9]: > 10000 nM; Ki [2]: 1270 nM |
| O=C(N[C@H]1CCC[C@H](NC(=O)c2cccc(Cl)c2)C1)c1cccc(F)c1 | 9600 | – |
| Cc1cccc(C(=O)N[C@@H]2CCC[C@@]3(CN=C(c4cccc(Cl)c4)O3)C2)n1 (relative stereo) | 72 | – |
| O=C(NC1CCCC2(CN=C(c3cccc(Cl)c3)O2)C1)c1cccnc1 (mixture of isomers) | > 10000 | – |
| O=C(NC1CCCC(NC(=O)c2cccc(Cl)c2)C1)c1cccc(Cl)c1 (mixture of isomers) | 139 | – |
| Cc1cccc(C(=O)N[C@H]2CCC[C@@]3(CN=C(c4cccc(Cl)c4)O3)C2)n1 (relative stereo) | 1510 | – |
| Cc1cccc(C(=O)N[C@@H]2CCC[C@@]3(CN=C(c4cccc(Cl)c4)O3)C2)n1 | 5230 | – |
| O=C(N[C@@H]1CCC[C@@H](NC(=O)c2cccc(Cl)c2)C1)c1cccc(F)c1 | 59 | logD [10]: > 5; solubility kinetic at 4 h [3]: 5.4 µM (≈ 2.02 µg/mL); Intrinsic clearance [4]: 9.4 mL/min; fraction unbound [5]: 0.039; Intrinsic clearance [7]: 0.8; EC50 [8]: > 10000 nM; IC50 [9]: 2100 nM; Ki [2]: 211 nM |
| O=C(N[C@H]1CCC[C@H](NC(=O)c2cccc(F)c2)C1)c1cccc(F)c1 | 593 | – |
| O=C(N[C@@H]1CCC[C@@]2(CN=C(c3cccc(Cl)c3)O2)C1)c1ccccn1 | 2910 | – |
| O=C(NC1CCCC(NC(=O)c2cccc(Cl)c2)C1)c1cccc(F)c1 (racemic) | 86 | Ki [2]: 320 nM |
| Cc1cccnc1C(=O)N[C@H]1CCC[C@H](NC(=O)c2cccc(Cl)c2)C1 (relative stereo) | 7840 | – |
| O=C(NC1CCCC2(CN=C(c3cccc(Cl)c3)O2)C1)c1ccncc1 (mixture of isomers) | > 10000 | – |
| N#Cc1cccc(C(=O)N[C@@H]2CCC[C@H](NC(=O)c3ccccn3)C2)c1 (relative stereo) | > 10000 | – |
